Screens from PubChem.
MC4R barr agon – agonists of human melanocortin 4 receptor (MC4R) beta-arrestin; P32245; U2OS MC4R beta-arrestin complementation, luminescence; percent of melanotan II response, DMSO zero; activation, % at 8.9 µM; 360,000 tested, 0.98% active;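 active = activation above a per-plate cutoff, the mean activation of sample wells on that plate plus 3 SD, cut at about 8% in these data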
MIN6 prolif – MIN6 beta-cell proliferation induction. MIN6 cells proliferation, ATPlite luminescence, 48 h; cells starved in 0.2% serum; 100% = growth in 10% serum. 330,000 tested, 0.29% active. proliferation, % at 10 µM;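 active = compounds whose signal lies at least 3.5 SD above the mean of all wells on their plate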;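 also: 0% = DMSO-treated cells in low-serum medium and 100% = 10% serum control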
m5-HT2A agonist – activates the mouse 5-HT2A serotonin receptor. P35363. CHO-K1 mHTR2A beta-arrestin complementation, luminescence; percent of 30 µM serotonin response. activation, % at 7.6 µM. 360,000 tested, 0.66% active. AID 624169;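 active = activation above a run cutoff, the mean activation of all tested compounds plus 3 SD, cut at about 14% in these data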;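 also: 0% = plate median of compound wells and 100% = 30 µM serotonin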
ANO1 activ – activators or potentiators of mouse TMEM16A chloride channel. Q8BHY3. HEK293 TMEM16A/YFP-H148Q/I152L, iodide quench fluorescence; active compounds read low. B-score at 10 µM. 340,000 tested, 0.3% active. AID 623877;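 active = fluorescence-ratio B-score plate-corrected deviation score at least 3 library SD below zero, with starting fluorescence score within 5 deviations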;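 also: channel opened by trigger with iodide after compound preincubation; score built on the fluorescence ratio of max minus min over baseline; more negative score means more quench and so TMEM16A activation or potentiation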
MC4R antagonist – antagonists of human melanocortin 4 receptor (MC4R) | P32245 | MC4R-expressing cells, MTII-stimulated cAMP, LANCE TR-FRET | inhibition, % at 6.5 µM | 360,000 tested, 0.48% active | AID 540295;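 active = inhibition above its plate's cutoff, the mean of tested wells on that plate plus 3 SD, cut at about 29% in these data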;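 also: 0% = Melanotan II alone and 100% = Melanotan II plus saturating MCL0020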
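Assay system: human MC4R-expressing U2OS cells; reagent: Melanotan II stimulation of cells; dosing: 6.5 µM single dose; timing: compound 30 min, challenge 1 h, detection 1 h; signal: TR-FRET cAMP assay; replicates: one well per compound, no replicates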
TMEM16A inh – blocks the mouse calcium-activated chloride channel TMEM16A; Q8BHY3; HEK293 TMEM16A/YFP iodide influx fluorescence, ionomycin; normalized B-score (activity score, 25-100; higher = stronger inhibition) at 10 µM; 310,000 tested, 1.2% active; AID 588511;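 active = ratio plate-corrected score three or more library SD toward inhibition, starting fluorescence score within five deviations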;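 also: score derived from kinetic fluorescence span divided by baseline fluorescence per well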
MC4R barr ag – human MC4R beta-arrestin agonism confirmation. activation, % at 8.9 µM. U2OS MC4R beta-arrestin recruitment, luminescence; scaled DMSO 0%, Melanotan II 100%. 2,400 tested, 31% active. shares compounds with MC4R barr agon. AID 602192;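 active = mean activation across replicates above the hit cutoff set in the earlier primary screen, cut at about 8% in these data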
MOR-DOR barr ag – counter-screen for MC4R agonists: agonists of mu-delta opioid heterodimer. shares compounds with MC4R barr agon. activation, % at 9.2 µM. 2,400 tested, 5.8% active. AID 602194. U2OS PathHunter beta-arrestin, beta-gal luminescence; percent of deltorphin B response, DMSO zero;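 active = mean activation across replicates exceeds the hit threshold derived in the earlier primary screen, cut at about 18% in these data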;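 also: 100% = deltorphin B at 0.9 µM final and 0% = DMSO alone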
TMEM16A reconf – reconfirmed blocker of mouse TMEM16A calcium-activated chloride channel; shares compounds with TMEM16A inh; HEK293 TMEM16A/YFP-H148Q, iodide quench fluorescence; ionomycin added to raise cell calcium; inhibition, % at 10 µM; 2,300 tested, 39% active;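 active = mean duplicate percent inhibition, scaled so buffer wells are 0 and the reference blocker 100, over three buffer SD above buffer mean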
TMEM16A Ca cntr – calcium mobilization counter-screen hit for TMEM16A inhibitor series | calcium response (% of ionomycin), % at 10 µM | 2,300 tested, 2% active | shares compounds with TMEM16A inh | AID 652231 | TMEM16A/YFP HEK293, Fluo4 calcium mobilization;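 active = duplicate-averaged calcium signal over 20% of the ionomycin maximum, relative to buffer baseline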;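 also: each well's signal is peak minus trough fluorescence divided by its pre-addition baseline; 0% = buffer wells and 100% = ionomycin wells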
YFP-HEK293 quench – acts in parental YFP-HEK293 cells lacking TMEM16A, counter-screen. YFP ratio F(max-min)/F0 at 10 µM. 2,300 tested, under 10 active. AID 652233. shares compounds with TMEM16A inh. iodide YFP quench, ionomycin;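 active = yellow fluorescent protein signal ratio exceeding the buffer control mean by over 5 SD of those controls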;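 also: ratio is mean of duplicate wells from kinetic YFP trace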
ClC-1 inh – rat ClC-1 inhibition, TMEM16A specificity screen. shares compounds with TMEM16A inh. CHO ClC-1-YFP, iodide influx fluorescence quench; iodide control reads 0, buffer control 100. ratio percent, % at 10 µM. 2,300 tested, under 10 active;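 active = duplicate-mean ratio percent above the mean of iodide-only control wells, which defines zero, plus 5 of their SD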;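 also: higher percent means stronger block of ClC-1 iodide influx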
Target sequence (P35524 whole entry, looked up): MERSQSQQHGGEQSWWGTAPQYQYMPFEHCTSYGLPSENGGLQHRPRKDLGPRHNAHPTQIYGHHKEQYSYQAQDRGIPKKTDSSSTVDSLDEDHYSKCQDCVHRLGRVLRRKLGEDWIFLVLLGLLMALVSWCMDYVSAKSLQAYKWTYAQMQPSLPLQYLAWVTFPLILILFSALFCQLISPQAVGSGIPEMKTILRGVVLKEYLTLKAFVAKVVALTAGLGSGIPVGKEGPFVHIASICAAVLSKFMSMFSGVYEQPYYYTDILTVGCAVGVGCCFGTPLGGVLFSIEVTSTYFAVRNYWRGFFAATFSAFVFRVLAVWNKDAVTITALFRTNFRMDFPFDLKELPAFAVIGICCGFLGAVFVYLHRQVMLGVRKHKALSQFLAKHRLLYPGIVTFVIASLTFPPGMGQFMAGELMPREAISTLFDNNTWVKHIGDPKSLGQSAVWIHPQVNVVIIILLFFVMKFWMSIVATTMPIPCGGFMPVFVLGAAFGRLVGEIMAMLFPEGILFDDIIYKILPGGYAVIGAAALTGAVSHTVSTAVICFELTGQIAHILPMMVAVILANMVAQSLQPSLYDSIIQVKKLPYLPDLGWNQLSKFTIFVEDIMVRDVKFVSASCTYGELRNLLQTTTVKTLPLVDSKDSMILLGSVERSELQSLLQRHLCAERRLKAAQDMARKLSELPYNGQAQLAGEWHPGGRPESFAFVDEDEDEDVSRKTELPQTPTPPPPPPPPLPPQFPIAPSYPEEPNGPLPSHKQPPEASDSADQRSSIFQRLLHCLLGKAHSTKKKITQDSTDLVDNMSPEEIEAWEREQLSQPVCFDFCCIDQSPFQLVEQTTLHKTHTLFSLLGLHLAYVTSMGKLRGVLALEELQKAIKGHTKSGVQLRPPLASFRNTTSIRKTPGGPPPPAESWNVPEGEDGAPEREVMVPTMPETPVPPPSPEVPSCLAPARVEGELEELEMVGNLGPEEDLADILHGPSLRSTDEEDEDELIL
MOR ag counter – counter-screen for mouse HTR2A agonists: human mu opioid receptor agonists; shares compounds with m5-HT2A agonist; U2OS OPRM1 beta-arrestin PathHunter, luminescence; DMSO 0%, DAMGO 9.3 µM 100%; activation, % at 9.3 µM; 2,300 tested, 5.3% active; AID 624380;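 active = mean activation above the mean of DMSO-only wells plus 3 SD, cut at about 0.5% in these data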
HTR2A ag conf – confirmation of mouse HTR2A serotonin receptor agonists | shares compounds with m5-HT2A agonist | CHO-K1 PathHunter beta-arrestin recruitment, luminescence; DMSO 0%, 30 µM serotonin 100% | activation, % at 7.6 µM | 2,300 tested, 19% active | AID 624381;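 active = mean activation across triplicates above the hit threshold derived in the original primary screen, cut at about 15% in these data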
* = called active by the depositor; i = inactive; x = no result shown. Only some compounds are listed: those with a hit (about 3.4% of all), similar ones and a draw of the others.

SMILES	MC4R barr agon	MIN6 prolif	m5-HT2A agonist	ANO1 activ	MC4R antagonist	TMEM16A inh	TMEM16A reconf	TMEM16A Ca cntr	YFP-HEK293 quench	ClC-1 inh	others
CC(=O)OC1CC(C)N(C(=O)c2ccccc2)c2ccc(C)cc21 (centres undefined)	0	0	3	i	-5	100*	i	i	-1.1	-5
COc1ccc2nc(SCC(=O)Nc3ccccc3)[nH]c2c1	-2	-4	19*	i	-7	i	x	x	x	x	MOR ag counter=0;HTR2A ag conf=-1
CCOC(=O)c1ccc(NC(=O)C2(c3ccc(OC)cc3)CCCC2)cc1	-1	-3	-5	i	0	i	x	x	x	x
Cc1ccc(S(=O)(=O)Nc2nc3ccccc3nc2Nc2cccc(S(=O)(=O)N3CCCC3)c2)cc1	4	-6	5	i	14	i	x	x	x	x
CC1CN(S(=O)(=O)c2cccc(C(=O)OCC(=O)c3cccs3)c2)CC(C)O1 (centres undefined)	-1	2	1	i	11	i	i	i	-0.9	-12
CC1Cc2cc(S(=O)(=O)N3CCCCC3)ccc2N1C(=O)C1CCC1 (centres undefined)	-3	1	-6	i	10	i	x	x	x	x
C[C@H](CO)N1C[C@H](C)[C@@H](CN(C)C(=O)Nc2ccccc2)Oc2ccc(NS(=O)(=O)c3ccccc3)cc2C1=O	-1	-2	-1	i	3	x	x	x	x	x
COc1ccc(NC2CCCN(C(=O)Cn3ccc(C)n3)C2)cc1OC (centres undefined)	-1	1	15*	i	-5	i	x	x	x	x	MOR ag counter=0;HTR2A ag conf=0
CNS(=O)(=O)c1cccc(C(=O)OC2CCOC2=O)c1 (centres undefined)	-2	0	-3	i	-4	i	x	x	x	x
COc1ccc(-c2cnc3c(NC(C)=O)cc(-c4ccc(C(=O)N5CCOCC5)cc4)cn23)cc1OC	11*	x	15*	x	3	x	x	x	x	x	MC4R barr ag=9.4*;MOR-DOR barr ag=3;MOR ag counter=0;HTR2A ag conf=3
CC(C)c1ccc2c(c1)C1(NN=C(c3ccccc3)S1)C(=O)N2 (centres undefined)	2	-8	-1	i	6	25*	29%*	i	-0.86	-8
Cc1cc(C)c(S(=O)(=O)NCc2ccncc2)c(C)c1	-1	-6	6	i	4	100*	30%*	i	-0.86	-16
COc1ccc(N(C)C(=O)c2cc3c(s2)-c2ccc(Cl)cc2S(=O)(=O)C3)c(OC)c1	-2	-2	14*	i	5	25*	26%*	i	-0.81	-8	MOR ag counter=0;HTR2A ag conf=-5
O=C(NCC1OCCc2ccccc21)c1ccc(NC(=O)c2ccc(Cl)cc2Cl)cc1 (centres undefined)	15*	-4	16*	i	-8	i	x	x	x	x	MC4R barr ag=2;MOR-DOR barr ag=2;MOR ag counter=0.8*;HTR2A ag conf=11
COc1ccc2nc(C)cc(SCC(=O)NNC(=O)COc3cccc4ccccc34)c2c1	1	-5	8	i	-1	i	x	x	x	x
COc1cc(Cl)ccc1OCc1cc(C(=O)N(C)Cc2cccc3cnccc23)no1	-1	-2	-9	i	12	100*	25%*	i	-1.1	-13
Cc1cccc(Cn2c(Sc3nc(C)cs3)nc3c2c(=O)[nH]c(=O)n3C)c1	1	-1	1	i	-3	100*	i	i	-1	-12
CC(NC(=O)COc1ccc(/C=N/NC(=O)CO)cc1)c1ccccc1 (centres undefined)	-2	-4	8	i	7	i	x	x	x	x
CCc1ccc(C2NC(=S)NC3=C2C(=O)N(c2ccccc2OC)C(c2ccc(CC)cc2)N3)cc1 (centres undefined)	18*	-6	37*	i	5	i	x	x	x	x	MC4R barr ag=14*;MOR-DOR barr ag=4;MOR ag counter=0;HTR2A ag conf=6
COCC(=O)Nc1c(C(=O)Nc2ccccc2OC)oc2ccccc12	22*	-2	15*	i	3	i	x	x	x	x	MC4R barr ag=3;MOR-DOR barr ag=5;MOR ag counter=0;HTR2A ag conf=-6
Cc1ccc(C)c(S(=O)(=O)C(C#N)c2nc3ccccc3nc2N2CCOCC2)c1 (centres undefined)	-1	-4	1	i	3	25*	22%*	i	-0.89	-14
Cc1ccc(C(=O)N2CCN(Cc3ccccc3)CC2)cc1S(=O)(=O)N1CCOCC1	-3	6	-5	i	-4	x	x	x	x	x
CN(C)Cc1cc(O)c(CN(C)C)cc1O	-1	-4	-13	i	4	i	i	i	-0.86	-6
CC(C)(C)c1ccc(C(=O)N2CCOC23CCCCC3)cc1	x	x	1	x	x	x	x	x	x	x
O=[N+]([O-])c1ccc(Oc2ncccn2)cc1	-1	-1	3	i	3	i	x	x	x	x
CCN(CC)S(=O)(=O)c1ccc(C(C)NC(=O)C2CCCN2C(=O)c2cccs2)cc1 (centres undefined)	-1	0	2	i	1	x	x	x	x	x
Cc1ccc2c(c1)C1CC(C)(O2)N(c2cccc(C(=O)N3CCN(c4ccccn4)CC3)c2)C(=O)N1 (centres undefined)	0	1	-2	i	3	i	x	x	x	x
